This is an account of results in ChEMBL document CHEMBL1153264, “(1,2,3-Triazol-4-yl)benzenamines: synthesis and activity against VEGF receptors 1 and 2” (Bioorg Med Chem Lett, 2009).

Assay [1] addresses Insulin-like growth factor 1 receptor (Homo sapiens) (UniProt P08069). Nature of the assay: Inhibition of IGF1R at 10 uM.
The target of assay [2] is Receptor-type tyrosine-protein kinase FLT3 (Homo sapiens) (UniProt P36888). The assay can be described thus: Inhibition of Flt3 at 10 uM.
Assay [3] addresses Bcr/Abl fusion protein (Homo sapiens) (UniProt P00519+P11274). Nature of the assay: Inhibition of Bcr-Abl at 10 uM. The assay is classed as protein assay.
Assay [4] deals with T1, Vascular endothelial growth factor receptor 2 (Homo sapiens, UniProt P35968). Nature of the assay: Inhibition of VEGFR2 by HTRF assay in presence of 2 uM ATP. The method in brief:
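HTRF kinase assay with KDR enzyme (3–4 ng) and biotinylated pGAT substrate. ATP added to start, 45 min at RT. Stopped with EDTA/KF buffer plus Eu-cryptate anti-phosphotyrosine antibody, 2 h RT, then HTRF read. IC50 from 10-point log concentration curves, mean of at least two duplicate runs.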
(TR-FRET usually uses a lanthanide donor and a delayed reading to cut background.)

The target of assay [5] is Insulin receptor (Homo sapiens) (UniProt P06213). Nature of the assay: Inhibition of IR at 10 uM.
Assay [6] in a line: Inhibition of PKA at 10 uM.
For assay [7], the target named is Aurora kinase B (Homo sapiens) (UniProt Q96GD4). The assay can be described thus: Inhibition of Aurora B at 10 uM.
Assay [8] concerns the target T1, Vascular endothelial growth factor receptor 2. Nature of the assay: Binding affinity to VEGFR2 at IC90 in presence of ATP. The method, boiled down:
(§1)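 ATP competition assay with VEGFR-2. Five concentrations of ³²P ATP across 0-100 µM, each incubated with enzyme for 45 min at RT. Inhibitor was absent or present at two fixed levels.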

For assay [9], the target named is Epidermal growth factor receptor (Homo sapiens) (UniProt P00533). The assay can be described thus: Inhibition of EGFR at 10 uM.
Assay [10] has as its target Glycogen synthase kinase-3 beta (Homo sapiens) (UniProt P49841). The assay can be described thus: Inhibition of GSK3-beta at 10 uM.
Assay [11] addresses Fibroblast growth factor receptor 1 (Homo sapiens) (UniProt P11362). Nature of the assay: Inhibition of FGFR1 at 10 uM.
Assay [12] has as its target T2, Aurora kinase A (Homo sapiens) (UniProt O14965).
T2 sequence (whole entry): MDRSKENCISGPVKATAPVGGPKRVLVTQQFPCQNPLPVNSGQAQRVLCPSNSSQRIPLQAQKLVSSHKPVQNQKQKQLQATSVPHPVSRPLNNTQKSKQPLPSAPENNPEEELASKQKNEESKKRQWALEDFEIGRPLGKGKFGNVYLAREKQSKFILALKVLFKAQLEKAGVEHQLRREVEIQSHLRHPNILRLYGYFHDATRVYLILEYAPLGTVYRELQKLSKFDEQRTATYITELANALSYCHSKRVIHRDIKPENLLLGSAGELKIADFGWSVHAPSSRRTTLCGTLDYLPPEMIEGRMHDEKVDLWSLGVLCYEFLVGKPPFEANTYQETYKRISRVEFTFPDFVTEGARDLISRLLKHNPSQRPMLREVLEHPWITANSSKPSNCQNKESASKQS
Nature of the assay: Inhibition of Aurora A at 10 uM.

Assay [13] addresses Vascular endothelial growth factor receptor 1 (Homo sapiens, UniProt P17948). Nature of the assay: Inhibition of VEGFR1 by HTRF assay.
Assay [14] addresses Hepatocyte growth factor receptor (Homo sapiens) (UniProt P08581). Nature of the assay: Inhibition of c-Met at 10 uM.
Assay [15] concerns the target T1, Vascular endothelial growth factor receptor 2. The assay can be described thus: Binding affinity to VEGFR2 at IC50 in presence of ATP. The method in brief: as §1
Assay [16] deals with Serine/threonine-protein kinase PLK1 (Homo sapiens) (UniProt P53350). Nature of the assay: Inhibition of Plk1 at 10 uM.
The target in assay [17] is T1, Vascular endothelial growth factor receptor 2. Nature of the assay: Inhibition of VEGF-induced phosphorylation of VEGFR2 by cell-based ELISA.
In assay [18] the target is Receptor tyrosine-protein kinase erbB-2 (Homo sapiens) (UniProt P04626). Nature of the assay: Inhibition of ErbB2 at 10 uM.
Assay [19] has as its target Cyclin-dependent kinase 2 (Homo sapiens) (UniProt P24941). Nature of the assay: Inhibition of Cdk2 at 10 uM.
The target of assay [20] is Proto-oncogene tyrosine-protein kinase Src (Homo sapiens) (UniProt P12931). The assay can be described thus: Inhibition of Src at 10 uM.
In assay [21] the target is Cyclin-dependent kinase 1 (Homo sapiens) (UniProt P06493). The assay can be described thus: Inhibition of Cdk1 at 10 uM.
A short description of assay [22]: Inhibition of Bcr-Abl T315 mutant at 10 uM.
In assay [23] the target is Macrophage-stimulating protein receptor (Homo sapiens) (UniProt Q04912). Nature of the assay: Inhibition of Ron at 10 uM.

By inhibition is commonly meant the drop in the measured response relative to a control, in per cent. In general, IC50 refers to the point on the concentration scale where inhibition reaches its midpoint. The Ki is a measure of affinity in units of concentration, obtained from inhibition or displacement.

The structures appear in SMILES notation.

Sequence of Vascular endothelial growth factor receptor 1 (P17948 whole entry): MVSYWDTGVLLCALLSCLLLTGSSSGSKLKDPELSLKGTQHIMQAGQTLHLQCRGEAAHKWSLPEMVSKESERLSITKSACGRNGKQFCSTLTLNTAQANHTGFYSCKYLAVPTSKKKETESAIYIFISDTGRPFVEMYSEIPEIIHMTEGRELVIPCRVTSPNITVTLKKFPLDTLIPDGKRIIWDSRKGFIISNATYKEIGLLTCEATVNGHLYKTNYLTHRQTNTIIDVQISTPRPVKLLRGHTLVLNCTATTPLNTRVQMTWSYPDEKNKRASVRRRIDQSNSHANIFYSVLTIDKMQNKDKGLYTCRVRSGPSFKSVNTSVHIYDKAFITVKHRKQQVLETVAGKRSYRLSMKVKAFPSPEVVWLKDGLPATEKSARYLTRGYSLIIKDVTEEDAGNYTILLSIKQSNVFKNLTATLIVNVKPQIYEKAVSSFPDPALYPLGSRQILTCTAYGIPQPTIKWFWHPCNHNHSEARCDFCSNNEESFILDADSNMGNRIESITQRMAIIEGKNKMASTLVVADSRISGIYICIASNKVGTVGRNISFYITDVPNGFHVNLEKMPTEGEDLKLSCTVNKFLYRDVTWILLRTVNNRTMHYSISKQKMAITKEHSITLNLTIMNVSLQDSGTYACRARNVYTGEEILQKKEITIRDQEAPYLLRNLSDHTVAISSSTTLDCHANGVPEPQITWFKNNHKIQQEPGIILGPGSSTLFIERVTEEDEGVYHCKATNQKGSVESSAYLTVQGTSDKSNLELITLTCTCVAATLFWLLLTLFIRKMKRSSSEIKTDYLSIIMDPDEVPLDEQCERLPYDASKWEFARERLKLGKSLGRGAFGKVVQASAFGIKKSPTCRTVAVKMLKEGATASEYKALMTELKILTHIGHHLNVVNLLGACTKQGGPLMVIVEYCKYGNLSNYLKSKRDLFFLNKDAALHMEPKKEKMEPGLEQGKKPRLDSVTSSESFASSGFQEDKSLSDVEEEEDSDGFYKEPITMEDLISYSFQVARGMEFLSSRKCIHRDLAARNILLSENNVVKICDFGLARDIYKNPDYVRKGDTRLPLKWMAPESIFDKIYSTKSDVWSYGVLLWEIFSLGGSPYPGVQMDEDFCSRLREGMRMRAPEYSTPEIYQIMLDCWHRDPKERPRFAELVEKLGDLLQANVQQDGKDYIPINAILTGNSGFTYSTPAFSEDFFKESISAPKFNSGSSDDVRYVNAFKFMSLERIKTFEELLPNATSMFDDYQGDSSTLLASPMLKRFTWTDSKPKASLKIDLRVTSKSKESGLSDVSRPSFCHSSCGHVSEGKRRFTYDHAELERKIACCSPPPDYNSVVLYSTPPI
Sequence of Bcr/Abl fusion protein (Homo sapiens) (P00519 whole entry, looked up, the tested form may be a part): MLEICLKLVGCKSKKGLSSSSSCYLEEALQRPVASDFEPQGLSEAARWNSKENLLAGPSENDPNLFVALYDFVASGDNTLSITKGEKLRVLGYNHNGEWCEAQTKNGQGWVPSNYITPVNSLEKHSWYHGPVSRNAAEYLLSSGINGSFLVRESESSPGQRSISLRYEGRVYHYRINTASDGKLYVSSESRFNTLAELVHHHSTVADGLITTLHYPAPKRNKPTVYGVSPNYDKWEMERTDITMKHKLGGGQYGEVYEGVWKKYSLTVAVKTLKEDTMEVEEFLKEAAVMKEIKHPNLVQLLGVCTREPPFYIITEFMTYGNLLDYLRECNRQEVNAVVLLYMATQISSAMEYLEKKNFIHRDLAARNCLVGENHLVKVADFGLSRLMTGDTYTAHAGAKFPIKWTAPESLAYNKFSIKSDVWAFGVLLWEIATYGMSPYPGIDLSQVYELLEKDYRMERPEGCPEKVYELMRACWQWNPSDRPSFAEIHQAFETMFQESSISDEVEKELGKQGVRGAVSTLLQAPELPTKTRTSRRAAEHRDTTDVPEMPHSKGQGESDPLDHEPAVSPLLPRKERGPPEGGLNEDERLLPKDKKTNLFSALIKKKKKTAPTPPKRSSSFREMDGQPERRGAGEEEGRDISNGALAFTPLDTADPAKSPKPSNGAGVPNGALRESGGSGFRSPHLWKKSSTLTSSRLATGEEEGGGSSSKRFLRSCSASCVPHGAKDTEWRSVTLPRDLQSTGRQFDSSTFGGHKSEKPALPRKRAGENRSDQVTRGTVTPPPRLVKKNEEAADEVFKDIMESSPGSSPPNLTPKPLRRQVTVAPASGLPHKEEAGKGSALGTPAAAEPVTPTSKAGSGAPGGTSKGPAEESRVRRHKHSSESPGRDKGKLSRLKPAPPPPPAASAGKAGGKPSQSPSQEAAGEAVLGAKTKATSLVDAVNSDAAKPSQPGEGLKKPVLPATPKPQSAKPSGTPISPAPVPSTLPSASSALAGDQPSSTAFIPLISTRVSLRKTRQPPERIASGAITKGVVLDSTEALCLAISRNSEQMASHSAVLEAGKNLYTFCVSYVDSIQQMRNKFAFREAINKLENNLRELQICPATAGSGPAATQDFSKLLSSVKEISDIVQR
Sequence of Bcr/Abl fusion protein (Homo sapiens) (P11274 whole entry, looked up, the tested form may be a part): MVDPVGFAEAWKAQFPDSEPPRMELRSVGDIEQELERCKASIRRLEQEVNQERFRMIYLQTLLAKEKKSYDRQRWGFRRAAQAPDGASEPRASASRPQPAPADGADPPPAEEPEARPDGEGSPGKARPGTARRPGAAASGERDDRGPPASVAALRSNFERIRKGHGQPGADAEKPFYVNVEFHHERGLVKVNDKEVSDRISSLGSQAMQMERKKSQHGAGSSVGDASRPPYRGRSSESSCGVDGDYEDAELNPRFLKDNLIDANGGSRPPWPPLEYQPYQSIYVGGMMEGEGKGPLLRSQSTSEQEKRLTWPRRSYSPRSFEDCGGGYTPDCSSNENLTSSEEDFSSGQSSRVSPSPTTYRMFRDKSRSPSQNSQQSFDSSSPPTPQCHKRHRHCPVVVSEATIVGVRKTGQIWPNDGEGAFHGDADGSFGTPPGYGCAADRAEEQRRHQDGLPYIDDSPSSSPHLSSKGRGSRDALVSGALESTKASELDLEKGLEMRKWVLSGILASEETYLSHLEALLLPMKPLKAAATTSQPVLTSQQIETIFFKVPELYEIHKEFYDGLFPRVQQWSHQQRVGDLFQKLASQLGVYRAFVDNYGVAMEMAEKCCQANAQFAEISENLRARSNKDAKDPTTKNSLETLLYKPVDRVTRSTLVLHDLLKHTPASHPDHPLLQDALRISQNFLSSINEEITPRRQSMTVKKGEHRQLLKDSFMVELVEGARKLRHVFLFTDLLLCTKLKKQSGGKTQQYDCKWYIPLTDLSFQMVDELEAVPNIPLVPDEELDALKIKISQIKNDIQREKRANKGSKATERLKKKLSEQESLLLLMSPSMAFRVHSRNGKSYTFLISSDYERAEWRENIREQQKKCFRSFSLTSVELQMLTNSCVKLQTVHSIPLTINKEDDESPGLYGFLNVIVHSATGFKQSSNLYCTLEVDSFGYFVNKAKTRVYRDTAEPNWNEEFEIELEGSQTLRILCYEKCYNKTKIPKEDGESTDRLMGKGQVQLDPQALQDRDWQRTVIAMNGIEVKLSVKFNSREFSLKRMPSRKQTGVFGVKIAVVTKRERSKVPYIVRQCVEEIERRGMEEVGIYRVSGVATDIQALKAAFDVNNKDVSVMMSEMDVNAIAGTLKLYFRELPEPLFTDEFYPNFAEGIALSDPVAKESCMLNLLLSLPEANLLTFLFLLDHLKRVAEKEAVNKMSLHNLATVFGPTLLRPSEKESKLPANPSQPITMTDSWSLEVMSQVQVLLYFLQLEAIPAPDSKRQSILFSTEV
Sequence of Glycogen synthase kinase-3 beta (Homo sapiens) (P49841 whole entry, looked up): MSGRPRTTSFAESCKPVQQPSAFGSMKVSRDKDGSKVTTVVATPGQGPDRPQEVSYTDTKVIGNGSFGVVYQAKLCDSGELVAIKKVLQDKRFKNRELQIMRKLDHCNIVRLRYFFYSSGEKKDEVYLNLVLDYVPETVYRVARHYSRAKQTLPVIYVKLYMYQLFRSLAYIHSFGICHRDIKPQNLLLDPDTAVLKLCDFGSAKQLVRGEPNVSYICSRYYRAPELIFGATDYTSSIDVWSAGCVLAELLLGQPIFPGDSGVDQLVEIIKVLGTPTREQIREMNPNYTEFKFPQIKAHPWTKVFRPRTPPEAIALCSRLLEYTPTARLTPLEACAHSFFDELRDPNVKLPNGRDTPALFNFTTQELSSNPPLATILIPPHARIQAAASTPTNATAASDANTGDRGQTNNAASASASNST
Sequence of Fibroblast growth factor receptor 1 (Homo sapiens) (P11362 22-822 limits assumed): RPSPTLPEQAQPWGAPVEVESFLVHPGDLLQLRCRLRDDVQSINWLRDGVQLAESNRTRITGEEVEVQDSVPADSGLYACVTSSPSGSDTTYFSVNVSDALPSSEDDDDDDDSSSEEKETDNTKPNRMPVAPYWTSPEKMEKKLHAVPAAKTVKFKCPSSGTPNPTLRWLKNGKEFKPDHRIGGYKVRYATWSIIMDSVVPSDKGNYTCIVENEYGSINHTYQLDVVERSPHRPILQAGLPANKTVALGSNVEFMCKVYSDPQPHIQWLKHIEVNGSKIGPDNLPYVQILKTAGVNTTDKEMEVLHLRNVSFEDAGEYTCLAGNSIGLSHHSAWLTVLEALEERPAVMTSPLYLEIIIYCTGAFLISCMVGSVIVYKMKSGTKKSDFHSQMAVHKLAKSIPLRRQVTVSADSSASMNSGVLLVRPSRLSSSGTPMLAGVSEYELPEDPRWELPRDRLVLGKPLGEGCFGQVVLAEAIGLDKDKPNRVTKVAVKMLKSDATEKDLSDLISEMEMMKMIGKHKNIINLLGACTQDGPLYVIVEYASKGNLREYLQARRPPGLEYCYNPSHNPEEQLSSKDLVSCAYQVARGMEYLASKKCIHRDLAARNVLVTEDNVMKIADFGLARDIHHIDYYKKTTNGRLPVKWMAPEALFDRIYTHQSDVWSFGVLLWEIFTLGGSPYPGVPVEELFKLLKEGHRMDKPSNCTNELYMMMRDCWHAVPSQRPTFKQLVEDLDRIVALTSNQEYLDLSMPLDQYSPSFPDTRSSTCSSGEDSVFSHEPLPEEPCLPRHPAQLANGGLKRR

On to `FC(F)(F)c1cccc(-n2cc(-c3ccccc3NCc3ccncc3)nn2)c1`, for which the inhibition in assay [1], in assay [2], in assay [3], in assay [5], in assay [6] and in assay [7] was less than 30% throughout. The inhibition in [9], in assay [10], in assay [11], in assay [12], in assay [14] and in assay [16] was less than 30% each time. The inhibition in [18], in [19], in assay [20], in assay [21], in assay [22] and in assay [23] was less than 30% throughout. Also, the IC50 in assay [4] worked out at 51 nM; in [13] it was 66 nM; in assay [17], 96 nM. Besides, the Ki is 80 nM in assay [8] and 90 nM in assay [15].
Regarding `CC(C)c1cccc(-n2cc(-c3ccccc3NCc3ccncc3)nn2)c1`, the inhibition in assay [1], in assay [2], in [3], in [5], in [6] and in assay [7] was less than 30% throughout. Moreover, the inhibition in [9], in [10], in [11], in assay [12], in [14] and in assay [16] was less than 30% throughout. The inhibition in assay [18], in assay [19], in assay [20], in assay [21], in assay [22] and in [23] was less than 30% each time. The results for the IC50 in assay [4], in assay [13] and in assay [17] were 110 nM, 130 nM and 150 nM, respectively. Besides, the Ki in assay [8] is 140 nM; in assay [15], 160 nM.
For the compound `Clc1cccc(-n2cc(-c3ccccc3NCc3ccncc3)nn2)c1`, the inhibition in assay [1], in assay [2], in assay [3], in assay [5], in assay [6] and in [7] was less than 30% each time. The inhibition in assay [9], in assay [10], in [11], in assay [12], in assay [14] and in [16] was less than 30% each time. In addition, the inhibition in assay [18], in assay [19], in assay [20], in assay [21], in [22] and in [23] was less than 30% each time. For the same compound, the 50% inhibitory concentration (IC50) in assay [4] was found to be 87 nM; in assay [13], 130 nM; in assay [17] it was 160 nM. Besides, the figures for the Ki in assay [8] and in assay [15] were 110 nM and 120 nM, respectively.
